Our source for the IC50 values is BindingDB's records for doi:10.1016/j.bmc.2012.09.049 (University of Copenhagen, 2012).

The target in experiment [1] is Excitatory amino acid transporter 2 (Homo sapiens, UniProt P43004). Put plainly: Inhibition of [3H]-D-aspartate uptake at human EAAT2 expressed in HEK293 cells after 6 mins by scintillation counting. The method in brief:
(§1)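 Each transporter subtype stably expressed in its own HEK293 cell line. Inhibitor potency measured as block of [³H]-D-aspartate uptake into these cells and reported as IC₅₀ values.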

Experiment [2] has as its target T1, Excitatory amino acid transporter 3 (Homo sapiens, UniProt P43005).
T1 sequence (P43005 whole entry): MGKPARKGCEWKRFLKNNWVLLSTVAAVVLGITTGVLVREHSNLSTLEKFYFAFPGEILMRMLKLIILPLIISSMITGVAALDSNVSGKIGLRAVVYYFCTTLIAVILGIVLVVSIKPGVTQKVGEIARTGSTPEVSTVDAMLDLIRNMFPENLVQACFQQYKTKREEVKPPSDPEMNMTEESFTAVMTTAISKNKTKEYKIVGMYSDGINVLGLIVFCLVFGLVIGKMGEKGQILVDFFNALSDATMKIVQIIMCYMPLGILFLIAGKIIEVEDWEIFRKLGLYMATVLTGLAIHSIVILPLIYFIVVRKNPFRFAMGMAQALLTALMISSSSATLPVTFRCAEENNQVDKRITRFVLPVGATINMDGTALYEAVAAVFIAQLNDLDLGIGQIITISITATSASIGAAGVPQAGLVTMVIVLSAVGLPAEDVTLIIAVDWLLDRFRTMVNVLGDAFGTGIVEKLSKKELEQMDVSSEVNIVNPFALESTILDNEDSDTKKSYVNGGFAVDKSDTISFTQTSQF
Briefly: Inhibition of [3H]-D-aspartate uptake at human EAAT3 expressed in HEK293 cells after 6 mins by scintillation counting. The method in brief: as §1

For experiment [3], the target named is Excitatory amino acid transporter 1 (Homo sapiens, UniProt P43003). Put plainly: Inhibition of [3H]-D-aspartate uptake at human EAAT1 expressed in HEK293 cells after 6 mins by scintillation counting. In outline: as §1
Sequence of Excitatory amino acid transporter 1 (P43003 whole entry): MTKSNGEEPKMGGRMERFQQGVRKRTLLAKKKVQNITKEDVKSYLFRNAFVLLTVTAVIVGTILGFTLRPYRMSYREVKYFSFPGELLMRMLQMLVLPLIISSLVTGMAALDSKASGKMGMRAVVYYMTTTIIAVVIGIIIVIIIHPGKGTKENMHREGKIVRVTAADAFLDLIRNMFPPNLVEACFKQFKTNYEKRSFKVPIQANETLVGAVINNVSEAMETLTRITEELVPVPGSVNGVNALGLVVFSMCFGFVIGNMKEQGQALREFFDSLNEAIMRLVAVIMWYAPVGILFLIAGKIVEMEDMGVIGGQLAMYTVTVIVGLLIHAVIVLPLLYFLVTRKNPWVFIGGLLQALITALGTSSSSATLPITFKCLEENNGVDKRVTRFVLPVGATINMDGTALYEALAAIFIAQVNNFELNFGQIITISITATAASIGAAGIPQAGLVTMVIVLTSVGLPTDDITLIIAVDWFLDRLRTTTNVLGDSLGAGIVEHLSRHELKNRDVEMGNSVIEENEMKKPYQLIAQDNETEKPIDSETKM

The structures appear in SMILES notation.

For orientation: IC50 means the point on the concentration scale where inhibition reaches its midpoint. Higher therefore signals weaker potency.

Sequence of Excitatory amino acid transporter 2 (P43004 whole entry): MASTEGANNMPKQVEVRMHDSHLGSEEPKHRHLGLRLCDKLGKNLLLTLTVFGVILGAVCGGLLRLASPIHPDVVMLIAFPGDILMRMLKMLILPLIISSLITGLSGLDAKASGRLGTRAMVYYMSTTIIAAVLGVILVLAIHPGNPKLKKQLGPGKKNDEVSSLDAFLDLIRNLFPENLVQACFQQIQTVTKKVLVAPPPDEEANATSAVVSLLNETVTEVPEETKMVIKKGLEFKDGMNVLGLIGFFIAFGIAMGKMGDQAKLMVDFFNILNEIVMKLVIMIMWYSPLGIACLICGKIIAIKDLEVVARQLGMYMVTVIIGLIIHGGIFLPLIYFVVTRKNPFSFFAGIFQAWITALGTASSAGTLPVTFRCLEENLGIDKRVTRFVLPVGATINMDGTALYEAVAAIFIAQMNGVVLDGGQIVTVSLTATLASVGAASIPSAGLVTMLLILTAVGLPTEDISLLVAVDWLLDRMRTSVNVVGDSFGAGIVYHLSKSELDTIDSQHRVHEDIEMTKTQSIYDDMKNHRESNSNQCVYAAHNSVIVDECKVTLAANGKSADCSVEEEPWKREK

Turning to `CCN(CC)c1ccc2c(C)c(-c3ccc(C4C5=C(CC(c6ccccc6)CC5=O)OC(=N)C4C#N)cc3)c(=O)oc2c1` (configuration not stated), the IC50 in experiment [1] was more than 300 µM; in experiment [2], more than 300 µM; in experiment [3], more than 316 µM.

Consider `COc1ccc2c(C)c(-c3ccc(C4C5=C(CC(c6ccccc6)CC5=O)OC(=N)C4C#N)cc3)c(=O)oc2c1` (configuration not stated), for which the values for the IC50 in experiment [1], in experiment [2] and in experiment [3] were more than 300 µM, more than 300 µM and more than 316 µM, respectively.

Regarding `CCN(CC)c1ccc2c(C3C4=C(CC(c5cccc6ccccc56)CC4=O)OC(=N)C3C#N)cc(=O)oc2c1` (configuration not stated), the IC50 in experiment [1] was more than 300 µM; in experiment [2], more than 300 µM; in experiment [3], more than 316 µM.

Turning to `COc1ccc2c(C3C4=C(CC(c5ccccc5)CC4=O)OC(=N)C3C#N)cc(=O)oc2c1` (configuration not stated), the IC50 is more than 300 µM in experiment [1], more than 300 µM in experiment [2] and more than 316 µM in experiment [3].
